Assay outcomes (PubChem BioAssay)
M1 ag: human M1 muscarinic receptor agonists, primary screen, Fluo-8 calcium fluorescence, CHO-K1 cells, HTS | Muscarinic acetylcholine receptor M1 (Homo sapiens), P11229 | CHO-K1 hM1, agonist mode; 0% DMSO, 100% acetylcholine EC100 | activation, % at 3 µM | hit rate 0.33% among 360,000;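 active = activation above the run's mean compound activation plus 3 SD, cut at about 16% in these data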;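 also: peak over basal fluorescence ratio within a 140 s kinetic read after compound addition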
M5 antag: human M5 muscarinic receptor antagonists, primary screen, CHO cells, Fluo-8 calcium fluorescence; Muscarinic acetylcholine receptor M5 (Homo sapiens), P08912; CHO-hM5 cells, ACh EC80; inhibition, % at 3 µM; hit rate 0.59% among 360,000; AID 624040, 2012;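 active = inhibition above a per-plate cutoff, the mean of that plate's test compounds plus 3 SD, cut at about 27% in these data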;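 also: 0% = acetylcholine EC80 with DMSO and 100% = DMSO without agonist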
Target sequence (P08912 whole entry, looked up): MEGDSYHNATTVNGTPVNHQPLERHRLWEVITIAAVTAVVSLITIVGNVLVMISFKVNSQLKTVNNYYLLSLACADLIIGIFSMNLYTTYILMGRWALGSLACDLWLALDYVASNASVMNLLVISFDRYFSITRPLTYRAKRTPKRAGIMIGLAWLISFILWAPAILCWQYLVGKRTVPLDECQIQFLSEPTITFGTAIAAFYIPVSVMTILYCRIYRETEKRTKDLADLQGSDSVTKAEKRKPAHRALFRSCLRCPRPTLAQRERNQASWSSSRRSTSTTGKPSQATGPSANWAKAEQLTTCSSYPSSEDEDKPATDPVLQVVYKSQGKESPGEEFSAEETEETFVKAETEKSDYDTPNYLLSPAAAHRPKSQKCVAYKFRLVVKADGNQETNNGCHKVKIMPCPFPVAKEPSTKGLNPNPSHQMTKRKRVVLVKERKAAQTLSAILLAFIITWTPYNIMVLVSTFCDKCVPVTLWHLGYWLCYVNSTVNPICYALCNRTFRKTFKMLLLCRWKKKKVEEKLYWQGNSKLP
M1 antag: human M1 muscarinic receptor antagonists, primary screen, CHO-K1 cells, Fluo-8 calcium fluorescence, 1536-well; inhibition, % at 3 µM; Muscarinic acetylcholine receptor M1 (Homo sapiens), P11229; hit rate 1.3% among 360,000; AID 588852, 2011; CHO-K1 hM1, ACh EC80 antagonist;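 active = percent inhibition above its own plate's cutoff, namely the mean of that plate's compound wells plus 3 SD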;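 also: peak over basal fluorescence ratio during 140 s after agonist addition; 0% = ACh EC80 plus DMSO and 100% = DMSO alone without agonist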
M5 ag: human M5 muscarinic receptor agonists, primary screen, CHO-K1 cells, Fluo-8 calcium fluorescence; CHO-K1 hM5 cells; 0% DMSO wells, 100% maximal acetylcholine response; activation, % at 3 µM; hit rate 0.19% among 360,000; AID 624037, 2012;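 active = activation above the run's mean over test compounds plus 3 SD, cut at about 23% in these data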;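 also: signal is peak over basal fluorescence ratio across the kinetic read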
M1 PAM: human M1 muscarinic receptor positive allosteric modulators, primary screen, CHO-K1 cells, Fluo-8 calcium fluorescence, 1536-well; activation, % at 3 µM; CHO-K1 hM1, ACh EC20; 0% = ACh EC20, 100% = maximal ACh; hit rate 0.088% among 360,000; AID 588819, 2011; in the data active = activation above about 19%, passing the limit was not always enough
M5 PAM: human M5 muscarinic receptor positive allosteric modulators, primary screen, CHO-K1 cells, Fluo-8 calcium fluorescence. Muscarinic acetylcholine receptor M5 (Homo sapiens), P08912. CHO-K1 hM5, ACh EC20 PAM; 0% = ACh EC20, 100% = ACh EC100. activation, % at 3 µM. hit rate 0.3% among 360,000;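 active = activation above the run cutoff, the mean activation of all test compounds plus 3 SD, cut at about 18% in these data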
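Assay system: CHO-K1 hM5 cells. Also added: acetylcholine at EC20 concentration, added after compound. Dosing: 3 µM, single dose. Times: compound preincubation 140 s before EC20 acetylcholine addition. Signal: Fluo-8 calcium fluorescence. Measure: % activation relative to EC20 and EC100 ACh responses. Repeats: singlicate, one well per test compound.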
* = called active by the depositor; x = not tested or not shown. This is a sample that favours compounds with a hit; in the whole collection about 2.2% have one here.

SMILES | M1 ag | M5 antag | M1 antag | M5 ag | M1 PAM | M5 PAM
CCCCn1nnnc1C(C1CC1)N1CCC2(CC1)C(=O)NCN2c1ccccc1 (stereo unspecified) | -3.9 | 4.8 | -25.8 | -0.3 | 5.3 | -4.2
CC(=O)c1cn(Cc2ccccc2C#N)c2ccccc12 | 0.9 | 37.1* | 34.8 | 8.1 | -10.8 | -31.4
CC12CC(=O)C3C(CCC4CC(=O)C=CC43C)C1CCC2=O (stereo unspecified) | -4.8 | 13.6 | -15.3 | -2.1 | 8.0 | 3.1
CN1CC(C(=O)c2cccs2)C(c2ccc(Cl)cc2)C1 (stereo unspecified) | -7.1 | 5.7 | -0.7 | -1.7 | -4.7 | -6.7
O=C(c1cccs1)C1CN2CCC1CC2 (stereo unspecified) | -5.4 | 13.4 | 38.4* | -7.3 | -19.4 | -12.5
COc1ccc2ccccc2c1CNCCc1ccccc1 | -1.5 | -3.5 | -13.8 | -4.3 | 9.2 | 18.2*
CCOc1ccc2nc(N3CCC(C(=O)N4CCC5(CC4)OCCO5)CC3)sc2c1 | -5.6 | 6.5 | 9.7 | -4.5 | -6.4 | -7.1
CCN(CC)c1ccc(/C=C2\C(=O)NC(=S)N(c3ccc(OC)cc3OC)C2=O)o1 | 12.9 | 2.6 | 4.0 | 33.7* | 0.7 | -10.7
CCOC(=O)C1CCCN(c2ccc([N+](=O)[O-])c3nonc23)C1 (stereo unspecified) | 297.9* | 52.3* | 70.1* | 184.7* | -27.4 | -36.9
N#CC(C#N)=NNc1ccc(-n2ccc(C(F)(F)F)n2)cc1 | 8.7 | 30.1* | 31.0 | 14.0 | -6.5 | -20.9
O=S(=O)(c1ccc(Cl)cc1)N1Cc2cc(Br)ccc2-n2nncc2C1 | -0.5 | -2.3 | -3.0 | 1.1 | 1.4 | -6.8
CCN(CC)c1ccc(/C=C2\C(=O)NC(=S)N(C)C2=O)o1 | 14.1 | 12.7 | 1.6 | 36.5* | -2.4 | -7.8
COc1ccc(C(=O)c2nc3ccccc3n2C(C)C)cc1 | -5.1 | 2.1 | 4.9 | -10.2 | -1.0 | 0.8
CC1CCCC(NC(=O)COC(=O)c2cn(C)c3ccccc23)C1C (stereo unspecified) | -2.7 | 14.2 | -3.1 | -3.2 | 3.0 | -0.5
Fc1cccc(-c2ccc3c(c2)CNCc2cnnn2-3)c1 | -11.4 | 3.2 | 15.6 | -1.3 | -5.9 | 1.0
CC(C)C(=O)c1cn(Cc2ccccc2C#N)c2ccccc12 | -4.0 | 1.7 | 0.1 | -4.2 | 0.2 | 4.0
O=C(O)C1CN2CCC1CC2 (stereo unspecified) | 25.3* | -1.2 | 4.1 | 36.5* | -6.3 | -10.4
C#C[C@@]1(O)CCC2C3CCC4=C/C(=N/OCC(=O)NC(CCC(N)=O)C(=O)O)CC[C@]4(C)C3CC[C@@]21C (stereo partly specified) | -2.6 | 11.7 | 16.2 | -0.4 | -6.6 | -4.2
O=C(c1cc(F)ccc1F)C1CCCN(CCCc2ccccc2)C1 (stereo unspecified) | -9.0 | 11.5 | 35.6* | -9.4 | -25.8 | -17.1
CN/C=C(/Cl)P(=O)(OC(C)C)OC(C)C | -1.2 | -4.6 | -11.1 | 4.7 | 16.9 | 14.8
S=C=Nc1cccc(C2(N3CCCCC3)CCCCC2)c1 | -7.0 | 27.5* | 49.8 | -1.6 | -25.4 | -18.8
CCN(CC)c1ccc(C=C2C(=O)N(C)C(=S)N(C)C2=O)o1 | -1.2 | 4.7 | -1.0 | 0.8 | 4.0 | -2.9
CN1C2CNC(=O)CC1C1CCC2C1 (stereo unspecified) | -0.9 | 13.9 | -13.3 | 1.6 | 8.7 | -1.0
COc1ccccc1N1C(=O)NC(=O)C(CCc2ccncc2)(CCc2ccncc2)C1=O | -1.1 | 4.4 | -0.7 | 2.6 | 1.2 | 27.6*
c1ccc(C2(N3CCCCC3)CCCCC2)cc1 | -12.0 | 4.6 | 14.0 | -6.4 | -11.2 | -16.1
SMILES | M1 ag | M5 antag | M1 antag | M5 ag | M1 PAM | M5 PAM
CCc1ccc2nc(N3CCC(C(=O)N4CCC5(CC4)OCCO5)CC3)sc2c1 | -7.8 | 4.2 | 40.6* | -14.9 | -26.1 | -7.5
Cc1cccc(N=C2c3cc([N+](=O)[O-])ccc3-c3c2cc([N+](=O)[O-])cc3[N+](=O)[O-])c1 | 1.8 | 23.8 | 9.3 | 2.5 | 3.4 | 3.2
CC(=O)OCC[N+](C)(C)C | x | 97.7* | x | 99.8* | x | -13.4
CCCc1nc2ccc(Br)cc2c(=O)n1-c1ccc([N+](=O)[O-])c(C(F)(F)F)c1 | -2.3 | 27.2* | 28.7 | 2.0 | -12.9 | -14.2
Cc1ccc(C)c(NP(=O)(Oc2ccccc2)Oc2ccccc2)c1 | -2.4 | 24.3 | 35.8* | 3.0 | -10.4 | -12.7
CC1CCCCC1NC(=O)CNC(=S)N1CC2CC(C1)c1cccc(=O)n1C2 (stereo unspecified) | -2.4 | -1.5 | 11.5 | -1.2 | -3.5 | 1.7
C[C@H]1CN([C@@H](C)CO)C(=O)CCCn2nncc2CO[C@H]1CN(C)C(=O)Oc1ccc2ccccc2c1 | -6.0 | -11.8 | -5.1 | -0.5 | -3.0 | 6.1
Cc1cc(C)n(-c2ccc(NN=C(C#N)C#N)cc2)n1 | 8.8 | 24.4 | 15.8 | 12.6 | -8.9 | -24.2
O=C(C1CCN(c2nc3ccc(Br)cc3s2)CC1)N1CCC2(CC1)OCCO2 | -1.8 | 2.5 | 59.3* | -4.7 | -22.8 | -6.3
N#Cc1c(N2CCNCC2)nc(-c2ccco2)c2c1CCCC2 | -4.4 | 4.6 | -12.3 | -0.1 | 7.9 | 2.1
CCOc1ccccc1N1C(=O)NC(=O)C(CCc2ccncc2)(CCc2ccncc2)C1=O | -2.8 | 0.0 | -20.9 | -1.9 | 1.5 | -6.4
Cc1ccc2nc(N3CCC(C(=O)N4CCC5(CC4)OCCO5)CC3)sc2c1 | -6.5 | -1.2 | 1.2 | -5.1 | -0.6 | -0.4
CC(C)NP(=O)(NC(C)C)OP(=O)(NC(C)C)NC(C)C | -3.1 | 1.3 | -31.4 | 0.2 | 4.5 | -3.0
CCOP(=O)(CCP(=O)(OCC)OCC)OCC.C[CH2][Sn]([Cl])([Cl])[CH2]C | -2.6 | -3.2 | -7.1 | -0.5 | 4.0 | -1.3
O=C(CCCN1CCC2(CC1)C(=O)NCN2c1ccccc1)c1ccc(F)cc1 | 109.4* | 96.3* | 97.4* | 80.9* | -30.2 | -21.0
C=CCSc1nc2c(c(-c3ccsc3)c1C#N)CN(C)CC2 | -7.4 | 0.5 | -5.7 | -11.3 | 1.0 | 8.0
C[N+](C)(C)CCOC(=O)CBr | 20.2* | -1.0 | -34.4 | 36.6* | 7.2 | -15.1
CCCCc1nc(N2CCNCC2)c(C#N)c2c1CSC(C)(C)C2 | -4.1 | 7.3 | 53.6* | -6.4 | -20.5 | -15.2
